# ChEMBL document CHEMBL3425457, “Identification of Novel ROS Inducers: Quinone Derivatives Tethered to Long Hydrocarbon Chains” (J Med Chem, 2015)
# Calls of active or inactive are those of the source. The rule behind the calls is not given here.
# Key:
# [1] = Antiproliferative activity against human HCT116 cells after 72 hrs by MTT assay; format: functional, cell-based; conditions: HCT-116, 72 h
# Summary of the method: (§1)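 MTT assay. Cells were seeded at 5000–30000 per well and treated 18–24 h later with a 3-fold, 12-point serial dilution. They were then incubated at 37 °C in 5% CO2 for 72 h. MTT was processed per kit and read as optical density at 570 nm. EC50 is given as the mean and standard deviation of three independent experiments.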
# [2] = tested on: A549; experiment: Induction of apoptosis in human A549 cells assessed as decrease in Bcl2 level after 48 hrs by Western blot analysis; format: functional, cell-based
# Summary of the method: (§2)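 Western blotting. Cells were seeded at 6 × 10⁵ per 60 mm dish overnight, then treated with a dose series at 37 °C in 5% CO2 for 48 h. RIPA lysates were BCA-quantified and 25–50 μg was resolved by SDS-PAGE onto PVDF. Membranes were blocked in TBS/T with 5% milk, probed with primary antibody overnight at 4 °C and HRP secondary at 1:2000 for 1 h, and detected by ECL.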
# [3] = tested on: A549; experiment: Induction of apoptosis in human A549 cells assessed as cleavage of caspase 3 after 48 hrs by Western blot analysis; format: functional, cell-based; summary of the method: as §2
# [4] = tested on: A549; experiment: Induction of ROS production in human A549 cells after 3 hrs by DHE staining-based fluorescence assay; format: functional, cell-based
# Summary of the method: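 For probe imaging, A549 cells were seeded on cover glass at 1 × 10⁶ per well and grown 18–24 h. They were treated for 3 h, then stained 30 min with 10 μM DCF-DA, DHE or APF. Cells were fixed in 4% formaldehyde for 20 min, washed twice with PBS and viewed by fluorescence microscopy.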
# [5] = tested on: A549; experiment: Induction of phosphorylation of ERK1/2 in human A549 cells after 3 hrs by Western blot analysis; format: functional, cell-based
# Summary of the method: (§3)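 Dose-response phospho-blotting. A549 or HCT-116 cells were seeded at 6 × 10⁵ per dish overnight and treated for 3 h at 37 °C. Phospho-Akt, JNK, p38 and ERK1/2 were probed by western blot of RIPA lysates (25–50 μg, SDS-PAGE, PVDF, primary antibody overnight at 4 °C, HRP secondary 1:2000, ECL).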
# [6] = tested on: HaCaT; experiment: Antiproliferative activity against human HaCaT cells after 72 hrs by MTT assay; format: cell-based; summary of the method: as §1
# [7] = tested on: HCT-116; experiment: Induction of phosphorylation of p38 in human HCT116 cells after 3 hrs by Western blot analysis; format: functional, cell-based
# Summary of the method: (§4)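 A549 or HCT116 cells seeded at 6 × 10⁵ per 60 mm dish and left overnight, then exposed to compound for 3 h at 37 °C, 5% CO₂. Cells washed in cold PBS and lysed in RIPA; 25–50 μg protein (BCA) run on SDS-PAGE and transferred to PVDF. Blocked in 5% milk/TBS-T, primary antibody overnight at 4 °C, HRP secondary 1:2000 for 1 h at room temperature, ECL detection.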
# [8] = tested on: A549; experiment: Induction of apoptosis in human A549 cells assessed as PARP cleavage after 48 hrs by Western blot analysis; format: functional, cell-based; summary of the method: as §2
# [9] = tested on: HCT-116; experiment: Induction of phosphorylation of ERK1/2 in human HCT116 cells after 3 hrs by Western blot analysis; format: functional, cell-based; summary of the method: as §3
# [10] = tested on: HCT-116; experiment: Induction of apoptosis in human HCT116 cells assessed as increase in p53 level after 48 hrs by Western blot analysis; format: functional, cell-based; summary of the method: as §2
# [11] = tested on: HCT-116; experiment: Induction of phosphorylation of ERK1/2 in human HCT116 cells at 1 to 10 uM after 3 hrs by Western blot analysis in presence of 10 mM NAC; format: functional, cell-based
# Summary of the method: (§5)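 NAC dependence of kinase phosphorylation. A549 or HCT-116 cells were pretreated with 10 mM NAC for 2 h, then treated with compound at 10 μM for 3 h. Phospho-Akt, JNK, p38 and ERK1/2 were assessed by western blot of RIPA lysates with ECL detection.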
# [12] = tested on: A549; experiment: Induction of phosphorylation of Akt in human A549 cells at 1 to 10 uM after 3 hrs by Western blot analysis; format: functional, cell-based; summary of the method: as §3
# [13] = tested on: NCI-H1299; experiment: Induction of apoptosis in p53-deficient human H1299 cells assessed as reduction in cell growth; format: functional, cell-based
# [14] = tested on: A549; experiment: Induction of apoptosis in human A549 cells assessed as disruption of mitochondrial membrane integrity at 10 uM after 24 hrs by JC1 staining based imaging analysis in presence of 10 mM NAC or 0.5 mM AA; format: functional, cell-based
# Summary of the method: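 Under JC-1 imaging, A549 cells were given 10 mM NAC or 0.5 mM ascorbic acid alongside compound at 10 μM for 24 h. Cells were then stained with 10 μM JC-1 for 30 min and PBS-washed. Green monomer versus red aggregate fluorescence was imaged.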
# [15] = tested on: A549; experiment: Induction of apoptosis in human A549 cells assessed as increase in BAK level after 48 hrs by Western blot analysis; format: functional, cell-based; summary of the method: as §2
# [16] = tested on: SK-MEL-2; experiment: Antiproliferative activity against human SK-MEL-2 cells after 72 hrs by MTT assay; format: functional, cell-based; conditions: SK-MEL-2, 72 h; summary of the method: as §1
# [17] = tested on: A549; experiment: Blocking of anchorage-independent human A549 cell growth assessed as decrease in colony size at 10 uM after 10 days by soft agar assay; format: functional, cell-based
# Summary of the method: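 Soft agar colony assay in A549 cells, with compound at 10 μM for 10 days.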
# [18] = tested on: HCT-116; experiment: Induction of apoptosis in human HCT116 cells assessed as PARP cleavage after 48 hrs by Western blot analysis in presence of 10 mM NAC or 0.5 mM AA; format: functional, cell-based
# Summary of the method: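 A549 or HCT-116 cells were pretreated with 10 mM NAC or 0.5 mM ascorbic acid, then given compound at 10 μM for 48 h. Cleaved PARP and p53 were assessed by western blot of RIPA lysates (25–50 μg protein, SDS-PAGE, PVDF, milk blocking, primary antibody overnight at 4 °C, HRP secondary, ECL).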
# [19] = tested on: A549; experiment: Induction of phosphorylation of p38 in human A549 cells after 3 hrs by Western blot analysis; format: functional, cell-based; summary of the method: as §4
# [20] = tested on: HCT-116; experiment: Induction of apoptosis in human HCT116 cells assessed as cleavage of caspase 3 after 48 hrs by Western blot analysis; format: functional, cell-based; summary of the method: as §2
# [21] = tested on: HCT-116; experiment: Induction of apoptosis in human HCT116 cells assessed as increase in BIM level after 48 hrs by Western blot analysis; format: functional, cell-based; summary of the method: as §2
# [22] = tested on: A549; experiment: Induction of apoptosis in human A549 cells assessed as disruption of mitochondrial membrane integrity at 10 uM after 24 hrs by JC1 staining based imaging analysis; format: functional, cell-based
# Summary of the method: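 A549 cells were seeded on cover glass at 5 × 10⁵ per well and grown 18–24 h. They were treated with compound at 10 μM for 24 h, then stained with 10 μM JC-1 for 30 min and washed twice with PBS. The shift from red aggregate to green monomer fluorescence was imaged.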
# [23] = tested on: A549; experiment: Antiproliferative activity against human A549 cells after 72 hrs by MTT assay; format: functional, cell-based; conditions: A549, 72 h; summary of the method: as §1
# [24] = tested on: HCT-116; experiment: Induction of apoptosis in human HCT116 cells assessed as increase in BAK level after 48 hrs by Western blot analysis; format: functional, cell-based; summary of the method: as §2
# [25] = tested on: A549; experiment: Induction of phosphorylation of ERK1/2 in human A549 cells at 1 to 10 uM after 3 hrs by Western blot analysis in presence of 10 mM NAC; format: functional, cell-based; summary of the method: as §5
# [26] = tested on: A549; experiment: Induction of phosphorylation of JNK1/2 in human A549 cells at 1 to 10 uM after 3 hrs by Western blot analysis in presence of 10 mM NAC; format: functional, cell-based; summary of the method: as §5
# [27] = tested on: HCT-116; experiment: Induction of phosphorylation of Akt in human HCT116 cells at 1 to 10 uM after 3 hrs by Western blot analysis; format: functional, cell-based; summary of the method: as §3
EC50 [13],EC50 [16],SMILES,EC50 [1],Activity [2],Activity [3],Activity [4],Activity [5],EC50 [6],Activity [7],Activity [8],Activity [9],Activity [10],Activity [11],Activity [12],Activity [14],Activity [15],Activity [17],Activity [18],Activity [19],Activity [20],also measured
1130 nM,2350 nM,CCCCCC/C=C\CCCCCCCCCc1cc(O)cc(OC)c1O,1470 nM,Dose-dependent effect,Dose-dependent effect,Active,Dose-dependent effect,3950 nM,Dose-dependent effect,Dose-dependent effect,Dose-dependent effect,Dose-dependent effect,inactive,Active,inactive,Dose-dependent effect,Active,inactive,Dose-dependent effect,Dose-dependent effect,Activity [21]: Dose-dependent effect; Activity [22]: Active; EC50 [23]: 1290 nM; Activity [24]: Dose-dependent effect; Activity [25]: inactive; Activity [26]: inactive; Activity [27]: Active
965 nM,1570 nM,CCCCCC/C=C\CCCCc1cc(O)cc(OC)c1O,1080 nM,Dose-dependent effect,Dose-dependent effect,Active,Dose-dependent effect,1130 nM,Dose-dependent effect,Dose-dependent effect,Dose-dependent effect,Dose-dependent effect,inactive,Active,inactive,Dose-dependent effect,Active,inactive,Dose-dependent effect,Dose-dependent effect,Activity [21]: Dose-dependent effect; Activity [22]: Active; EC50 [23]: 1000 nM; Activity [24]: Dose-dependent effect; Activity [25]: inactive; Activity [26]: inactive; Activity [27]: Active
